Consider 25 compounds from ChEMBL document CHEMBL1129365, “Rational design of novel immunosuppressive drugs: analogues of azathioprine lacking the 6-mercaptopurine substituent retain or have enhanced immunosuppressive effects” (1996).

A word on the inhibition: it is the change of the read-out against control, counted positive when it falls.

What all share (assay type): functional
The nature of assay [1]: Percent inhibition against incorporation of [3H]-thymidine in Human mixed lymphocyte reaction at a concentration of 25 uM.
Assay [2] can be described thus: Inhibition of human mixed leukocyte proliferation in vitro; Not determined. Conditions: read-out: ED50 (the source's name).
The nature of assay [3]: Inhibition of lymphocyte proliferation in vitro by 25 uM. The note with it: Homo sapiens.
A short description of assay [4]: Percent inhibition against incorporation of [3H]thymidine in Human mixed lymphocyte reaction at a concentration of 10 uM.
The nature of assay [5]: Effective dose against inhibitory potency in Human mixed lymphocyte reaction. The note with it: read-out: ED50 (the source's name). In a few lines: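 Human MLR: responder lymphocytes and mitomycin-C-treated stimulator lymphocytes, isolated on Ficoll-Metrizoate (10^5 each), cultured in triplicate in RPMI 1640 with 2 mM glutamine, 10 mM HEPES and 20% (final) pooled human AB serum plus drug. Incubation 5 days at 37 °C under 5% CO2/95% air. [3H]thymidine incorporation read; ED50 taken from a graph of ≥4 points, each the mean of 3–10 experiments.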

Assay [6] can be described thus: Percent inhibition against incorporation of [3H]thymidine in Human mixed lymphocyte reaction at a concentration of 50 uM.

In turn, `Cn1cnc([N+](=O)[O-])c1Sc1[nH]cnc2nc(O)nc1-2` had an inhibition at 25 µM in assay [1] of 50%. For the same compound, the EC50 in assay [2] worked out at 24 µM. `Cc1ccc2[nH]c(Sc3c([N+](=O)[O-])ncn3C)nc2c1` displayed an inhibition at 25 µM in assay [3] of 86%.

In turn, `Cn1cnc([N+](=O)[O-])c1Sc1ncccn1` gave an inhibition at 25 µM in assay [3] of 47%.

`Cn1cnc([N+](=O)[O-])c1Sc1nc2ccccc2[nH]1` returned an inhibition at 25 µM in assay [3] of 90%. With `Cn1cnc([N+](=O)[O-])c1Sc1nc2ccccc2s1`, in assay [1], 25 µM produced 27% inhibition. In turn, `CCOC(=O)CSc1c([N+](=O)[O-])ncn1C` yielded an inhibition at 25 µM in assay [1] of 65%.

With `Cn1cnc([N+](=O)[O-])c1Sc1nccc(O)n1`, testing at 25 µM in assay [3] gave an inhibition of 29%. In assay [3], `Cn1ccnc1Sc1c([N+](=O)[O-])ncn1C` came in with an inhibition at 25 µM of 100%. This compound displayed an inhibition at 10 µM in assay [4] of 82%. In assay [5], the EC50 stood at 3.15 µM. As for `Cc1cc(C)cc(Sc2c([N+](=O)[O-])ncn2C)c1`, in assay [1], the inhibition at 25 µM turned out to be 47%. Regarding `Cn1cnnc1Sc1c([N+](=O)[O-])ncn1C`, the inhibition at 25 µM in assay [3] turned out to be 100%. In assay [4], at 10 µM the inhibition was 98%. In addition, in assay [5], the EC50 came to 2.7 µM.

The compound `Cn1cnc([N+](=O)[O-])c1Sc1ccccc1C(=O)O` came in with an inhibition at 25 µM in assay [1] of 34%. Turning to `Cn1cnc([N+](=O)[O-])c1Sc1ncnc2[nH]cnc12` [AZATHIOPRINE], the inhibition at 25 µM in assay [1] stood at 79%. In addition, the EC50 in assay [5] turned out to be 7.9 µM. Regarding `Cn1cnc([N+](=O)[O-])c1Sc1nc[nH]n1`, in assay [3], the inhibition at 25 µM came out at 58%. For the same compound, in assay [5], the EC50 turned out to be 14 µM.

Take `Cn1cnc([N+](=O)[O-])c1Sc1nc2cc(Cl)c(F)cc2[nH]1`: at 50 µM the inhibition in assay [6] was 59%.

Regarding `Cn1cnc([N+](=O)[O-])c1Sc1nc2ccccc2o1`, 25 µM produced 87% inhibition in assay [1]. The compound `CCn1c(C)nc([N+](=O)[O-])c1Sc1nccn1C` registered an inhibition at 25 µM in assay [3] of 100%. The same compound displayed an inhibition at 10 µM in assay [4] of 98%. Further, the EC50 in assay [5] came out at 2.9 µM. In turn, `Cn1cnc([N+](=O)[O-])c1Sc1ccccn1` registered an inhibition at 25 µM in assay [1] of 76%. With `Cn1cnc([N+](=O)[O-])c1Sc1nc2cc([N+](=O)[O-])ccc2[nH]1`, the inhibition at 25 µM in assay [3] came out at 2%. In turn, `Cn1cnc([N+](=O)[O-])c1SC1=NCCS1` had an inhibition at 25 µM in assay [3] of 100%.

Regarding `Cn1cnc([N+](=O)[O-])c1Sc1ccccc1N`, the inhibition at 25 µM in assay [3] came to 21%.

In the case of `COc1ccc(OC)c2[nH]c(Sc3c([N+](=O)[O-])ncn3C)nc12`, in assay [3], the inhibition at 25 µM amounted to 41%. In assay [3], `Cc1cc(C)nc(Sc2c([N+](=O)[O-])ncn2C)n1` yielded an inhibition at 25 µM of 47%. In the case of `Cn1cnc([N+](=O)[O-])c1Sc1ncc[nH]1`, 25 µM produced 100% inhibition in assay [3]. This compound also came in with an inhibition at 10 µM in assay [4] of 89%. For the same compound, the EC50 in assay [5] came out at 2.8 µM. `COc1cc2nc(Sc3c([N+](=O)[O-])ncn3C)[nH]c2cc1OC` displayed an inhibition at 25 µM in assay [3] of 94%. In assay [3], `CCn1c(C)nc([N+](=O)[O-])c1Sc1nncn1C` gave an inhibition at 25 µM of 100%. This compound also yielded an inhibition at 10 µM in assay [4] of 98%. The EC50 in assay [5] amounted to 2.5 µM.
